# From ChEMBL document CHEMBL1152989, “Results of a double-blind, randomized trial of ceftobiprole treatment of complicated skin and skin structure infections caused by gram-positive bacteria” (Antimicrob Agents Chemother, 2008)
# Columns and labels:
# Staphylococcus aureus [1] = assay: Antibacterial activity against methicillin-resistant Staphylococcus aureus; type: functional
# In short: (§1)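 Duplicate baseline isolates from the infection site were tested centrally for susceptibility on customized TREK broth panels by CLSI methods. Identification was by coagulase and API testing. Staphylococci were typed for mecA and PVL genes by multiplex analysis.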
# Staphylococcus aureus [2] = assay: Antibacterial activity against methicillin-susceptible Staphylococcus aureus infected in human with complicated skin and skin structure infection assessed as cure rate at test-of-cure visit; type: functional
# Staphylococcus aureus [3] = assay: Antibacterial activity against methicillin-resistant Staphylococcus aureus infected in human with complicated skin and skin structure infection assessed as cure rate at test-of-cure visit in presence of C-reactive protein; type: functional
# Staphylococcus aureus [4] = assay: Antibacterial activity against methicillin-resistant Staphylococcus aureus PVL positive isolate infected in human with complicated skin and skin structure infection assessed as cure rate at test-of-cure visit; type: functional
# Homo sapiens [5] = species: Homo sapiens; assay: Toxicity in methicillin-resistant Staphylococcus aureus-infected human with complicated skin and skin structure infection assessed as rash; type: organism-based; settings: in vivo
# In short: (§2)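 Safety population: randomized patients given at least one dose of IV study drug (500 mg every 12 h, 1-h infusion, 7–14 days) or vancomycin 1 g every 12 h, double-blind. Adverse events, including deaths, were recorded during treatment and follow-up. Laboratory values were compared between baseline and end of therapy.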
# Homo sapiens [6] = species: Homo sapiens; assay: Toxicity in methicillin-resistant Staphylococcus aureus-infected human with complicated skin and skin structure infection assessed as vomiting; type: organism-based; settings: in vivo; in short: as §2
# Homo sapiens [7] = species: Homo sapiens; assay: Toxicity in methicillin-resistant Staphylococcus aureus-infected human with complicated skin and skin structure infection assessed as headache; type: organism-based; settings: in vivo; in short: as §2
# Staphylococcus aureus [8] = assay: Antibacterial activity against methicillin-resistant Staphylococcus aureus infected in human with infections extending to fascia or muscle assessed as cure rate at test-of-cure visit; type: functional, Muscle tissue
# Staphylococcus aureus [9] = assay: Antibacterial activity against methicillin-resistant Staphylococcus aureus clinical isolate; type: functional; in short: as §1
# Homo sapiens [10] = species: Homo sapiens; assay: Toxicity in methicillin-resistant Staphylococcus aureus-infected human with complicated skin and skin structure infection assessed as nausea; type: organism-based; settings: in vivo; in short: as §2
# Homo sapiens [11] = species: Homo sapiens; assay: Toxicity in methicillin-resistant Staphylococcus aureus-infected human assessed as death; type: organism-based; settings: in vivo; in short: as §2
# Homo sapiens [12] = species: Homo sapiens; assay: Toxicity in methicillin-resistant Staphylococcus aureus-infected human with complicated skin and skin structure infection assessed as dysgeusia; type: organism-based; settings: in vivo; in short: as §2
# Staphylococcus aureus [13] = assay: Antibacterial activity against methicillin-susceptible Staphylococcus aureus; type: functional; in short: as §1
# Homo sapiens [14] = species: Homo sapiens; assay: Toxicity in methicillin-resistant Staphylococcus aureus-infected human with complicated skin and skin structure infection assessed as pruritus; type: organism-based; settings: in vivo; in short: as §2
# Homo sapiens [15] = species: Homo sapiens; assay: Toxicity in methicillin-resistant Staphylococcus aureus-infected human with complicated skin and skin structure infection assessed as constipation; type: organism-based; settings: in vivo; in short: as §2
# Homo sapiens [16] = species: Homo sapiens; assay: Toxicity in methicillin-resistant Staphylococcus aureus-infected human with complicated skin and skin structure infection assessed as dizziness; type: organism-based; settings: in vivo; in short: as §2
# Staphylococcus aureus [17] = assay: Antibacterial activity against methicillin-resistant Staphylococcus aureus infected in human with complicated skin and skin structure infection assessed as cure rate at test-of-cure visit; type: functional
# Homo sapiens [18] = species: Homo sapiens; assay: Toxicity in methicillin-resistant Staphylococcus aureus-infected human with complicated skin and skin structure infection assessed as diarrhea; type: organism-based; settings: in vivo; in short: as §2
Compound,MIC90 (Staphylococcus aureus [1]),Activity (Staphylococcus aureus [2]),Activity (Staphylococcus aureus [3]),Activity (Staphylococcus aureus [4]),Activity (Homo sapiens [5]),Activity (Homo sapiens [6]),Activity (Homo sapiens [7]),Activity (Staphylococcus aureus [8]),MIC50 (Staphylococcus aureus [9]),MIC90 (Staphylococcus aureus [9]),Activity (Homo sapiens [10]),Activity (Homo sapiens [11]),Activity (Homo sapiens [12]),MIC50 (Staphylococcus aureus [13]),MIC90 (Staphylococcus aureus [13]),Activity (Homo sapiens [14]),Activity (Homo sapiens [15]),Activity (Homo sapiens [16]),Activity (Staphylococcus aureus [17]),Activity (Homo sapiens [18])
Nc1nc(/C(=N/O)C(=O)N[C@@H]2C(=O)N3C(C(=O)O)=C(/C=C4\CCN([C@@H]5CCNC5)C4=O)CS[C@H]23)ns1 [CEFTOBIPROLE],≤ 2 µg/mL,96%,86.9%,93.1%,2%,7%,7%,90.5%,0.5 µg/mL,2 µg/mL,14%,Non-toxic,8%,0.25 µg/mL,0.5 µg/mL,3%,4%,4%,91.8%,5%
CN[C@H](CC(C)C)C(=O)N[C@H]1C(=O)N[C@@H](CC(N)=O)C(=O)N[C@H]2C(=O)N[C@H]3C(=O)N[C@H](C(=O)N[C@H](C(=O)O)c4cc(O)cc(O)c4-c4cc3ccc4O)[C@H](O)c3ccc(c(Cl)c3)Oc3cc2cc(c3O[C@@H]2O[C@H](CO)[C@@H](O)[C@H](O)[C@H]2O[C@H]2C[C@](C)(N)[C@H](O)[C@H](C)O2)Oc2ccc(cc2Cl)[C@H]1O [VANCOMYCIN],–,96.4%,87.5%,84.6%,3%,4%,6%,85.7%,0.5 µg/mL,1 µg/mL,8%,–,1%,0.5 µg/mL,1 µg/mL,6%,3%,2%,90%,4%
